We go through one compound from paper PMC6404779 (Nature medicine, 2018).

Bounds are passed on as bounds.

For one assay, the target named is BRAF/CRAF dimers (Homo sapiens, UniProt P04049). The experiment in a line: RAF dimer immunoprecipitation in 293H. Format: cell-based. In a few lines: (§1)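 293H cells with inducible NRAS Q61K co-expressed V5- and FLAG-tagged pairs: BRAF/BRAF, p61 BRAF/p61 BRAF, CRAF-V5/BRAF-FLAG, catC-V5/p61 BRAF-FLAG, CRAF/CRAF or catC/catC. Cells were exposed 1 hr to increasing test compound concentrations, and lysates were immunoprecipitated with anti-V5 agarose. Blots were probed with anti-V5/anti-FLAG. Pulled-down tagged proteins were quantified by densitometry, normalized to untreated cells and plotted as response curves; 3 independent repeats.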

Assay [1] relates to activated CRAF homodimers. Put plainly: ERK signaling in SKBR3 cells ectopically expressing RAF proteins. Format: cell-based. To be noted: 1hr. In a few lines: (§2)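 SKBR3 cells (DMEM/F12 + 10% FBS) were transfected the day after seeding (Lipofectamine 2000, DNA:lipid 1:3) with plasmids for the indicated RAF proteins or empty pcDNA3. After 24 h, RAF-transfected cells got 1 uM lapatinib to suppress endogenous RAF activity; vector cells got DMSO. Test compound was then added at increasing doses for 1 hr. Protein expression and phosphorylation were read by Western blot; 3–4 independent repeats.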

Assay [2] has as its target RAS-dependent full length BRAF/BRAF dimers (Homo sapiens, UniProt P15056). The experiment in a line: RAF dimer immunoprecipitation in 293H. Format: cell-based.
Assay [3] has as its system RAS-independent truncated CRAF (Cat C) homodimers. Put plainly: RAF dimer immunoprecipitation in 293H. The format is cell-based. To be noted: concentrations as high as 10uM. In a few lines:
as §1

Assay [4] deals with HeLa cells (WT RAS and RAF) with CRAF overexpression. Put plainly: ERK signaling in HeLa cells stably expressing RAF. Format: cell-based. As to conditions: 1hr.
The target in assay [5] is RAS-dependent full length CRAF dimers (Homo sapiens, UniProt P04049). Put plainly: RAF dimer immunoprecipitation in 293H. Format: cell-based. As to conditions: concentrations as high as 10uM. The essentials:
as §1

Assay [6] has as its system RAF-null MEFs expressing CRAF. The experiment in a line: ERK signaling in RAF-null MEFs expressing one RAF isoform. The format is cell-based, Mouse. As to conditions: 1hr. The essentials: (§3)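 RAF-less MEFs came from Araflox/lox;Braflox/lox;Craflox/lox;RERT ert/ert MEFs. Doxycycline-inducible wild-type ARAF, BRAF or CRAF was transduced retrovirally without 4-OHT and selected with puromycin/hygromycin. Cells were then infected with Adeno-Cre (MOI 100) and cultured in 1 uM 4-OHT plus 50 ng/ml doxycycline. GFP-positive cells were sorted after 2 weeks. Loss of endogenous RAF and induced expression were confirmed by genomic PCR and Western blot.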

Assay [7] has as its system p61 BRAF V600E homodimers (SK-MEL-239 C4). Put plainly: p-ERK Western blot, 1 hr drug treatment. Format: cell-based. The essentials: (§4)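 SK-MEL-239 and SK-MEL-239 C4 cells (DMEM, glutamine, antibiotics, 10% FBS) were exposed 1 hr to 0–30,000 nM test compound (0,10,30,100,300,1000,3000,10,000, 30,000 nM). Whole-cell lysates were Western blotted, and p-ERK/total ERK was quantified by densitometry and normalized to untreated cells. IC75 is the concentration giving 75% inhibition on the response curve; 4 independent repeats, mean±s.d.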

The test system of assay [8] is Class 2 BRAF mutants (SK-MEL-239 C4, SK-MEL-246, JVM-3, and 22RV1). The experiment in a line: ERK signaling in a panel of cell lines, 1 hour. The format is cell-based.
Assay [9] concerns WT RAS/RAF (primary keratinocytes). Put plainly: p-ERK Western blot, 1 hr drug treatment. Format: cell-based. As to conditions: Keratinocyte, read-out: IC50 for p-ERK in keratinocytes. In a few lines: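 SK-MEL-2 (RPMI, 10% FBS) or primary keratinocytes (Dermal Cell Basal Medium + keratinocyte growth kit) were exposed 1 hr to 0–30,000 nM compound (nine points, 10 to 30,000 nM). Lysates were Western blotted, and p-ERK/total ERK was quantified by densitometry and normalized to untreated cells. IC50 is the concentration giving 50% inhibition on the response curve; n=4, mean±s.d.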
Background: In western blotting, separated proteins are transferred to a membrane and probed.

The test system of assay [10] is BRAF K601E CRC PDX tumors. Put plainly: Colorectal cancer PDX model. The format is in vivo, NSG mice. To be noted: vemurafenib 75mg/kg BID, PLX8394 50mg/kg BID.
The subject of another assay is CRAF knockout MEF cells. Put plainly: p-MEK/p-ERK in RAF knockout MEF cells. Format: cell-based, Mouse. To be noted: 1hr. The essentials: (§5)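 Wild-type control MEFs and ARAF, BRAF or CRAF knockout MEFs (from a conditional RAF knockout line) were exposed 1 hr to increasing test compound concentrations. Western blot measured p-MEK, MEK, p-ERK and ERK. p-MEK/MEK and p-ERK/ERK were quantified by densitometry, normalized to untreated cells and plotted as response curves (mean±s.d.). Cellular experiments were repeated at least three times.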

Assay [11] deals with BRAF V600E monomers (SK-MEL-239). Put plainly: p-ERK Western blot, 1 hr drug treatment. Format: cell-based. As to conditions: p-ERK/total ERK by densitometry, calculated from the curves in Figure 1. In a few lines: as §4
The target of assay [12] is RAS-independent BRAF dimers (p61 BRAF) (Homo sapiens, UniProt P15056). The experiment in a line: RAF dimer immunoprecipitation in 293H. Format: cell-based. To be noted: read-out: IC50 for decrease of dimer levels, p61 BRAF; 1hr; IP/Western blot. The essentials: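 293H cells carried doxycycline-inducible NRAS Q61K introduced by retrovirus. They were transfected with Lipofectamine 2000 (DNA:reagent 1:3) to co-express V5- and FLAG-tagged full-length BRAF or p61 BRAF pairs. Cells were exposed to increasing test-compound doses for 1 hr, then lysed, and lysates were immunoprecipitated with anti-V5 agarose (1:200). Blots were probed with anti-V5 and anti-FLAG. Pulled-down FLAG and V5 proteins were quantified by densitometry and normalised to untreated cells.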

For a further assay, the system named is p61 BRAF V600E dimers. The experiment in a line: ERK signaling in SKBR3 cells ectopically expressing RAF proteins. Format: cell-based. As to conditions: 1hr. In a few lines:
as §2

Another assay concerns BRAF V600E monomers. Described as above. The format is cell-based. As to conditions: 1hr. In a few lines: as §2
Assay [13] concerns Class 3 mutants (H508 and H1666). Put plainly: ERK signaling in a panel of cell lines, 1 hour. Format: cell-based.
The next assay concerns BRAF knockout MEF cells. The experiment in a line: p-MEK/p-ERK in RAF knockout MEF cells. The format is cell-based, Mouse. As to conditions: 1hr. In a few lines:
as §5

The test system of a further assay is ARAF knockout MEF cells. Put plainly: p-MEK/p-ERK in RAF knockout MEF cells. The format is cell-based, Mouse. As to conditions: 1hr. The essentials: as §5
In assay [14] the test system is RAF-null MEFs expressing ARAF. The experiment in a line: ERK signaling in RAF-null MEFs expressing one RAF isoform. To be noted: 1hr. The format is cell-based, Mouse. The essentials:
as §3

Assay [15] deals with Class 1 (BRAF V600 mutants) monomers (A375, SK-MEL-239 and MDST-8). The experiment in a line: ERK signaling in a panel of cell lines, 1 hour. Format: cell-based.

In general, IC50 refers to the concentration that gives 50% inhibition.

Chain of BRAF/CRAF dimers (P04049 whole entry): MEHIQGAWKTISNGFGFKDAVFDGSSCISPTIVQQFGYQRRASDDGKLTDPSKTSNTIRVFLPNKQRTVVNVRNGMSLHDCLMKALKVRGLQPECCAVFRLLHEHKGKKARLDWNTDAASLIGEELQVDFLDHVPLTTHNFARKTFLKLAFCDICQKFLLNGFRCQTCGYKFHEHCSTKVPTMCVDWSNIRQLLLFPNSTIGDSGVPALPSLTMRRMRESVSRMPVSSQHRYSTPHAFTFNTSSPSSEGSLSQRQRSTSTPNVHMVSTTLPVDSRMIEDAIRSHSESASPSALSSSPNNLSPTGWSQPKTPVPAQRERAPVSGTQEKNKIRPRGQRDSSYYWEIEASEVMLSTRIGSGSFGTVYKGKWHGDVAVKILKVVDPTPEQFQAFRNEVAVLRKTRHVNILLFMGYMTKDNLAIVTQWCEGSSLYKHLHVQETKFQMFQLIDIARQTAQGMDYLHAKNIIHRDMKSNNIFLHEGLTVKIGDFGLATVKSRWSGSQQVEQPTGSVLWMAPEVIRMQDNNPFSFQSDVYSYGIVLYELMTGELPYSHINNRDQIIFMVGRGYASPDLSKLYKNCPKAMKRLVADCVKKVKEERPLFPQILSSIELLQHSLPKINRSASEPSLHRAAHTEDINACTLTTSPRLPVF
Chain of RAS-dependent full length CRAF dimers (P04049 whole entry): as above
Chain of RAS-dependent full length CRAF dimers (P04049 whole entry): as above

In the case of `O=C(c1c(F)ccc(NS(=O)(=O)N2CC[C@@H](F)C2)c1F)c1c[nH]c2ncc(-c3cnc(C4CC4)nc3)cc12` [PLX8394], the concentration for half-maximal inhibition (IC50) against BRAF/CRAF dimers is 100 to 300 nM; in [2], 100 to 300 nM; in [9] it was above 20000 nM; in [12], 100 to 300 nM. Further, the “effect on ERK signaling in cells with activated CRAF homodimers” value in assay [1] is recorded as “activated ERK signaling”. The “time to reduction in BRAF-containing dimers after drug treatment” value in [2] (1uM, 293H cells) was at most 15 min. The “effect on truncated CRAF (Cat C) homodimer levels” value in [3] was “no effect”. For the same compound, in assay [4], the “effect on ERK signaling, CRAF overexpression” value is on record as “activated the pathway”. Also, the “effect on full length CRAF dimer levels” value in assay [5] is recorded as “no effect”. The “effect on ERK signaling, cells expressing only CRAF” value in assay [6] was “activated”. Moreover, the “IC75 of p-ERK in SK-MEL-239 C4” value in assay [7] (1 hr, p-ERK/total ERK by densitometry, calculated from the curves in Figure 1) was 158 nM. Further, the “concentration that inhibits p61 dimers” value in [7] (SK-MEL-239 C4, 1 hr) is recorded as 100~300 nM. In addition, in assay [8], the “concentrations inhibiting ERK signaling in cells expressing Class 2 BRAF mutants” value lay within 100 to 1000 nM. In addition, in assay [10], the “tumor growth response, single RAF inhibitor” value is given as “partially inhibited”. The “effect on ERK signaling, CRAF-knockout” value in the assay on CRAF knockout MEF cells is reported as “inhibited signaling”. Moreover, the “IC75 of p-ERK in SK-MEL-239” value in assay [11] is 39 nM. In addition, the “doses required to inhibit p61 BRAF V600E dimers” value in the assay on p61 BRAF V600E dimers fell in the range of 100 to 300 nM. Further, the “doses required to inhibit BRAF V600E monomers” value in the assay with BRAF V600E monomers was in the range of 30 to 100 nM. For the same compound, in assay [13], the “concentrations inhibiting Class 3 mutants driven signaling” value lay in the range of 1 to 10 µM. Also, the “effect on ERK signaling, BRAF knocked out” value with BRAF knockout MEF cells is reported as “induced ERK signaling”. Also, the “effect on ERK signaling, ARAF knockout” value with ARAF knockout MEF cells is “minimal effects”. Besides, the “effect on ERK signaling, cells expressing only ARAF” value in assay [14] was “activated”. Moreover, the “concentrations inhibiting ERK signaling driven by Class 1 monomers” value in [15] was 30 to 100 nM.
